Experimental data reported in ChEMBL document CHEMBL1121486, “Synthesis of nitrosourea derivatives of pyridine and piperidine as potential anticancer agents” (1980).
Several values for one entry are separate records, joined by “and”; a condition that tells them apart may be missing. Equal values may be shown once.

Experiments:
[1] = system: Lewis lung carcinoma cell line; assay: Effect of compound on Lewis Lung carcinoma after single ip injection on day 1 recorded as animal weight difference of the treated and the control (T-C) at OD of 64-2 mg/kg; assay type: functional, Mus musculus
[2] = system: Lewis lung carcinoma cell line; assay: Effect of compound on Lewis Lung carcinoma after single dose injected intraperitoneally on day 1 recorded as animal weight difference of the treated and the control (T-C) at OD of 64 mg/kg; assay type: functional, Mus musculus; details: route intraperitoneal
Mus musculus [3] = assay: Compound tested for the effect on total white blood cell count and reported as percentage change from control on day 5 at 40.25 mg/kg (ip); assay type: functional
Method in brief: (§1)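 Total white blood cell count in mice. Treatment was intraperitoneal at the listed mg/kg doses, 10 mice per group. Counts were taken on days 3, 5 and 7 and expressed as % change from control, with the control being each group's predose value. Significance was taken at p ≤ 0.05.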

Mus musculus [4] = assay: Compound tested for the effect on total white blood cell count and reported as percentage change from control on day 5 at 90.5 mg/kg (ip); assay type: functional; method in brief: as §1
Mus musculus [5] = assay: Compound tested for the effect on total white blood cell count and reported as percentage change from control on day 7 at 40.25 mg/kg (ip); assay type: functional; method in brief: as §1
Mus musculus [6] = assay: Compound tested for the effect on total white blood cell count and reported as percentage change from control on day 3 at 11.31 mg/kg (ip); assay type: functional; method in brief: as §1
Mus musculus [7] = assay: Compound tested for the effect on total white blood cell count and reported as percentage change from control on day 3 at 22.63 mg/kg (ip); assay type: functional; method in brief: as §1
Mus musculus [8] = assay: Compound tested for the effect on total white blood cell count and reported as percentage change from control on day 3 at 40.25 mg/kg (ip); assay type: functional; method in brief: as §1
Mus musculus [9] = assay: Compound tested for the effect on total white blood cell count and reported as percentage change from control on day 3 at 90.5 mg/kg (ip); assay type: functional; method in brief: as §1
Mus musculus [10] = assay: Compound tested for the effect on total white blood cell count and reported as percentage change from control on day 5 at 22.63 mg/kg (ip); assay type: functional; method in brief: as §1
[11] = system: Lewis lung carcinoma cell line; assay: Effect of compound on Lewis Lung carcinoma after single dose injected intraperitoneally on day 1 recorded as percentage of cured animals at OD of 64 mg/kg; details: Mus musculus, route intraperitoneal
3EM 37 [12] = assay: Compound tested for activity against 3EM 37 mouse ependymoblastoma after single ip injection on day 1 at optimal dose of 128 mg/kg (Dose range 256-16); assay type: functional; details: route intraperitoneal
3EM 37 [13] = assay: Effect of compound on 3EM 37 mouse ependymoblastoma after single ip injection on day 1 recorded as animal weight difference of the treated and the control (T-C) at OD of 100 mg/kg; assay type: functional; details: route intraperitoneal
3EM 37 [14] = assay: Effect of compound on 3EM 37 mouse ependymoblastoma after single ip injection on day 1 recorded as percentage of cured animals at OD of 100 mg/kg; assay type: functional; details: route intraperitoneal
3EM 37 [15] = assay: Compound tested for toxicity against 3EM 37 mouse ependymoblastoma after single ip injection on day 1 at optimal dose (OD) of 100 mg/kg on the 5th day after the injection of the compound; (10/10); details: route intraperitoneal

For `O=NN(CCCl)C(=O)NCCCl` [CARMUSTINE], the Optimal dose [1] was 32 mg/kg, the T-C [2] was -3.5 g and the Change (Mus musculus [3]) was -22%. It also gave a Change (Mus musculus [4]) of -48%, a Change (Mus musculus [5]) of -41% and a Change (Mus musculus [6]) of -47%. It also gave a Change (Mus musculus [7]) of -33%, a Change (Mus musculus [8]) of -46% and a Change (Mus musculus [9]) of -68%. The Change (Mus musculus [10]) was -28% and -42% and the T/C [11] was greater than 353%.
Work on `CC1CCC(NC(=O)N(CCCl)N=O)CC1` (stereo not given) [SEMUSTINE] yielded an Optimal dose (3EM 37 [12]) of 128 mg/kg, a T-C (3EM 37 [13]) of 1 g and a T/C (3EM 37 [14]) of 204%. For the same compound, the Survival (3EM 37 [15]) was 9.
